M4 ag = agonists of human muscarinic M4 receptor (CHRM4); P08173; CHO-K1 hM4/Gqi5, Fluo-8 calcium fluorescence; vehicle 0%, full acetylcholine response 100%; activation, % at 3 µM; 360,000 compounds, 0.14% hits;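 active means activation above the run mean over all test wells plus 3 SD, cut at about 32% in these data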;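 further: peak over basal fluorescence ratio per well then scaled between controls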
M4 antag = blocks acetylcholine activation of human M4 receptor; P08173; CHO-hM4 cells, ACh EC80, Fluo-8 calcium fluorescence; inhibition, % at 3 µM; 360,000 compounds, 0.73% hits;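 active means inhibition above its plate's cutoff, the mean inhibition of sample wells plus 3 SD, cut at about 27% in these data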
M4 PAM = CHRM4 positive allosteric modulation | P08173 | CHO-K1 hM4/Gqi5, Fluo-8 calcium fluorescence, ACh EC20; 0% = ACh EC20, 100% = maximal ACh | activation, % at 3 µM | 360,000 compounds, 0.4% hits;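 active means activation above its plate's cutoff, the mean activation of sample wells plus 3 SD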
M5 ag = CHRM5 agonism in calcium assay; 360,000 compounds, 0.19% hits; CHO-K1 hM5 cells, Fluo-8 calcium fluorescence; 0% DMSO wells, 100% maximal acetylcholine response; activation, % at 3 µM; P08912;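 active means activation above the run's mean over test compounds plus 3 SD, cut at about 23% in these data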;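 further: signal is peak over basal fluorescence ratio across the kinetic read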
Target sequence (P08912 whole entry, looked up): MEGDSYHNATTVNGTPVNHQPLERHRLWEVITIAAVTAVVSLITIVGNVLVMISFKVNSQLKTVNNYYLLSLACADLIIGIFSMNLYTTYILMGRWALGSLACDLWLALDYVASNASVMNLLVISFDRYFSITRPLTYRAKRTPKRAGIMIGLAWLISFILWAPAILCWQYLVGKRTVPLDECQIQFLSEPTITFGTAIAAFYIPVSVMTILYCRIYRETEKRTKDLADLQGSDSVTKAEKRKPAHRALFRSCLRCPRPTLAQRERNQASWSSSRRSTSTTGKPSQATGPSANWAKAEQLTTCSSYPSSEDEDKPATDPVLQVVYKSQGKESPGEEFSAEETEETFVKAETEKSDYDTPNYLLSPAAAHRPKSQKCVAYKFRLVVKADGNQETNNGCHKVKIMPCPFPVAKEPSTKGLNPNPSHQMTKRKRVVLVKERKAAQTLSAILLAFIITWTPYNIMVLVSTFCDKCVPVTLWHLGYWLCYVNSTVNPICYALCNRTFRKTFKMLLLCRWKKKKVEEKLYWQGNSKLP
M5 antag = blocks acetylcholine activation of human M5 receptor; AID 624040; P08912; CHO-hM5 cells, Fluo-8 calcium fluorescence, ACh EC80; inhibition, % at 3 µM; 360,000 compounds, 0.59% hits;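 active means inhibition above a per-plate cutoff, the mean of that plate's test compounds plus 3 SD, cut at about 27% in these data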
M5 PAM = positive allosteric modulators of human muscarinic M5 receptor. P08912. CHO-K1 hM5, Fluo-8 calcium, ACh EC20 PAM; 0% = ACh EC20, 100% = ACh EC100. activation, % at 3 µM. 360,000 compounds, 0.3% hits;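 active means activation above the run cutoff, the mean activation of all test compounds plus 3 SD, cut at about 18% in these data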
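System: CHO-K1 cell line with stable human muscarinic M5 receptor expression | Also added: EC20 acetylcholine as agonist stimulus | Compound: One concentration, 3 µM final (nominal) | Timing: Fluo-8 loading 80 min at 37 °C plus 30 min room temperature | Measured by: Fluo-8 calcium dye fluorescence, kinetic read | Read-out basis: % activation, ACh-normalized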
Numbers stand for hits; – = inactive. Rows were chosen to be rich in hits. Some 1.8% of all compounds tested hit in one or more screens of this group.

SMILES	M4 ag	M4 antag	M4 PAM	M5 ag	M5 antag	M5 PAM
Cc1ccc(S(=O)(=O)c2cccc(S(=O)(=O)N3CCCC3)c2)cc1S(=O)(=O)N1CCCC1	–	81.4	–	–	–	–
COC(=O)C1=C(N)Oc2cc(C)n(C)c(=O)c2C1c1ccc(Cl)c(Cl)c1 (centres undefined)	–	–	–	–	–	–
O=C(O)c1ccccc1-c1c2cc(I)c(=O)c(I)c-2oc2c(I)c(O)c(I)cc12	253.6	57.4	–	107.0	38.2	–
CN(C)CCCN1c2ccccc2Sc2ccc3ccccc3c21	–	27	–	–	55	–
CN(C)c1ccc(C=NN2C(=O)CSC2=S)c(Cl)c1	–	–	–	25.8	–	–
Cc1occc1C(=O)NNC(=O)Nc1ccc(F)cc1F	–	–	–	–	–	–
Cc1ccc(S(=O)(=O)c2nnn3c2nc(NC2CCN(Cc4ccccc4)CC2)c2ccccc23)cc1C	–	43.4	–	–	–	–
COCCSc1nnc(NC(=O)C2CC(=O)N(CCc3ccc(F)cc3)C2)s1 (centres undefined)	–	–	–	–	–	–
O=C(CN1CCC(O)CC1)N1c2ccccc2C=Cc2ccccc21	–	28.8	–	–	–	–
CCCCCn1c(CNC(=O)CC)nc2ccccc21	–	–	–	43.2	–	–
CCOc1cc2c3c(c1)C(C)=CC(C)(C)N3C(=O)C2=O	–	–	–	56	–	–
COC(=O)C1(c2ccccc2)NC(c2cccs2)C2C(=O)N(c3ccccc3)C(=O)C21 (centres undefined)	–	–	–	53	–	–
Clc1cccc(NCc2ccccc2)n1	–	–	22	–	–	–
O=C(c1ccc(Cl)c([N+](=O)[O-])c1)N(c1ccccn1)c1ccccn1	–	–	–	–	–	19.9
Cc1nc2nc(SCC(=O)NCCCN3CCCCCC3)nn2c(C)c1Cc1ccccc1	–	38	–	–	–	–
CCCCCCCCCCOC(=O)Cn1c(COc2ccccc2)[n+](C)c2ccccc21	–	37.7	–	–	32.8	–
Cc1cccc[n+]1CC(=O)N1c2ccccc2Sc2ccccc21	–	95.6	–	–	99.2	–
CCOC(=O)C1CCN(S(=O)(=O)c2c(Cl)ccc3nonc23)CC1	–	–	–	–	–	–
Cc1cc(NC(=O)c2cc3cccc([N+](=O)[O-])c3[nH]2)ccc1F	–	–	–	–	–	–
Cc1ccc(NC(=O)CS(=O)CC(=O)N(C(C)C(=O)NC2CCCCC2)C(C)(C)C)cc1 (centres undefined)	–	–	–	–	27.5	–
OC[C@@H]1CN(Cc2ccccc2)C[C@H](n2cnc3c(NC4CC4)ncnc32)O1	–	–	–	–	–	–
Cc1cc(C(=O)CSc2nnc(-c3ccccc3)n2-c2ccccc2)c(C)n1-c1ncn[nH]1	–	–	25.9	–	–	–
Cc1cc(C)cc(NC(=O)c2nnn(Cc3cc(C)ccc3C)c2N)c1	32	–	–	28	–	–
O=C(Nc1cccc(-c2cnc3ccccc3n2)c1)c1ccccc1	–	–	–	–	–	–
CCN1CCN(c2c(/C=C3\SC(=S)N(Cc4ccco4)C3=O)c(C)c(C#N)c(=O)n2C)CC1	–	–	–	57.4	–	–
SMILES	M4 ag	M4 antag	M4 PAM	M5 ag	M5 antag	M5 PAM
CCCCN(CC(=O)NC1CC1)S(=O)(=O)c1ccc(OCC)cc1	–	29	–	–	–	–
CN(CC#CC(O)(c1ccccc1)c1ccccc1)C(C)(C)C	–	92	–	–	77	–
Cc1ccc(NC(=O)CCC(=O)Nc2nnc(C3CCCCC3)s2)cc1	–	–	20	–	–	–
C[C@@H]1CN([C@H](C)CO)S(=O)(=O)c2ccc(Br)cc2O[C@H]1CN(C)C(=O)Cc1ccccn1	–	–	–	–	–	–
Cc1cc(C)c2nc(N3CCCN(C(=O)c4cnccn4)CC3)c(C#N)cc2c1	–	–	–	–	–	–
O=C(N[C@H](CO)Cc1ccccc1)c1ccco1	–	–	–	–	–	–
Cc1ccc2c(C)c(C)c(=O)n(C)c2c1	–	–	–	–	–	–
CCc1ccccc1NC(=O)CN1CCN(C(=O)CN2C(=O)NC3(CCCCC3C)C2=O)CC1 (centres undefined)	–	–	–	–	–	–
N=C1C(c2ccccc2)=C(O)CN1CCO	–	–	17	–	–	–
Cc1ccc(C(=O)N2CCC(C(=O)Nc3cccc([N+](=O)[O-])c3)CC2)cc1	–	–	–	–	–	–
O=c1c(/C=C(\O)c2ccccc2)nc2ccccc2n1-c1ccccc1	–	39	–	–	–	–
O=C1CSC(=S)N1Nc1ccccc1	–	–	–	25.9	–	–
O=C(CNC(=O)c1cnccn1)Nc1ccc(F)c(F)c1F	–	–	–	–	–	21
CCN(CC)CC(=O)Nc1c(C)cc(C(C)(C)C)cc1C	–	–	–	–	–	–
Cc1ccc(NC(=O)C2(C)CCN2CCc2ccccc2)cc1 (centres undefined)	–	–	–	–	–	–
Cc1cc(C(=O)N/N=C/c2ccc(-c3ccc([N+](=O)[O-])cc3C)o2)n[nH]1	–	–	–	–	–	–
CN(C)S(=O)(=O)N1C(=O)c2ccccc2C1=O	–	–	–	–	–	–
C[C@H]1CN([C@@H](C)CO)C(=O)c2cc(C#CC3CCCC3)cnc2O[C@H]1CN(C)C(=O)Cc1ccccn1	–	–	–	–	–	–
CCOC(=O)Nc1ccc2c(c1)N(C(=O)OC)c1ccccc1CC2	–	–	–	–	–	–
CCCCN(CC)Cc1c(O)ccc2c(-c3ccccc3)cc(=O)oc12	–	28	–	–	–	–
CC(=O)CSc1ncnc2sc3c(c12)CCC(C)C3 (centres undefined)	–	–	22.7	–	–	–
Nc1nc(SCc2ccccc2[N+](=O)[O-])c2ncn(Cc3ccccc3)c2n1	–	40.3	–	–	–	–
O=C1c2cccc3c(O)ccc(c23)C(=O)N1Cc1ccco1	99.1	27.9	–	26.1	–	–
O=C(Oc1cccc(Nc2ncnc3ccccc23)c1)c1ccccc1Cl	–	34	–	–	45	–
O=C(OCCN1CCCCC1)c1ccccc1Br	–	–	–	–	–	–
Cc1ccc(CN2C(=O)c3ccccc3C2c2nnnn2-c2c(C)cccc2C)cc1 (centres undefined)	–	–	–	–	–	–
CNC(=O)OC1CC2CC1[C@H]1CCCCN1C2=O (some centres undefined)	–	–	–	–	–	–
CCCCOC(=O)CSc1nc(N)c(C#N)c(-c2ccc(OCC)cc2)c1C#N	–	–	–	–	–	–

Source: PubChem BioAssay (The Scripps Research Institute Molecular Screening Center)
